Measurements: PMC3171567 (Steroids, 2011)
Substitutions are numbered along the chain they refer to. Where two headings read alike, the source gives them in different places. One block for each molecule: values may come before it.

Assays:
[1] = tested on: AR protein in LAPC-4 tumors; experiment: AR protein levels in excised LAPC-4 tumors, western blot; format: in vivo, male SCID mice
[2] = tested on: prostate, seminal vesicles, and the testes; experiment: Urogenital tissue weights in LAPC-4 xenograft mice; format: in vivo, male SCID mice; conditions: 31 days, 0.15 mmol/kg; 3 and 5 s.c. b.i.d., 4 and 5-acetate p.o.
Procedure, shortened: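 Male SCID mice, 4–6 weeks old, housed pathogen-free with food and water ad libitum. LAPC-4 cells were scraped into DPBS, pelleted and resuspended in Matrigel (10 mg/ml) at 2.0 × 10^7 cells/mL before inoculation. Vehicle was 0.3% HPC; test compounds were given at 0.15 mmol/kg. After 31 days of treatment, prostate, seminal vesicles and testes were excised and weighed and compared with vehicle controls.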

LAPC-4 xenografts = experiment: LAPC-4 prostate cancer xenograft anti-tumor efficacy; format: in vivo, male SCID mice; conditions: for efficacy of oral dosing (in words): 0.15 mmol/kg o.d. p.o. up to day 24; for effect on LAPC-4 tumor growth (in words): third study, 0.15 mmol/kg s.c. once daily
human CYP17 [3] = target: T1, human CYP17 (Homo sapiens, UniProt P05093); conditions: read-out: CYP17 IC50; value for 5; cited from earlier work
T1 sequence (P05093 whole entry): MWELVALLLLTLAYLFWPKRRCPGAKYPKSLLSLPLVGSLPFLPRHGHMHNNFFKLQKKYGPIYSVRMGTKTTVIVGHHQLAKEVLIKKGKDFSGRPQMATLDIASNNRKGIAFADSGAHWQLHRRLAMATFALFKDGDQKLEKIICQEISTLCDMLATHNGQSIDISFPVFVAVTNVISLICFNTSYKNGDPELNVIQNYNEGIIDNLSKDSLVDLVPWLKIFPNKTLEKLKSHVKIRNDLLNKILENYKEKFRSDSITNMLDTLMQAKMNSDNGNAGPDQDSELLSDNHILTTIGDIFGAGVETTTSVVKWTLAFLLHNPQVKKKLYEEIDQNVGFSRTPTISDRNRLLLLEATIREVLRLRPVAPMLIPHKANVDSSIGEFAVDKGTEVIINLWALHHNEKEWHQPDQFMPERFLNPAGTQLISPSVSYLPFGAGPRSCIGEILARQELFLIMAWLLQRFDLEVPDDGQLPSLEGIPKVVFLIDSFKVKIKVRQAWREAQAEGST

LNCaP cells = experiment: Cell proliferation / viability XTT assay, LNCaP; format: cell-based; conditions: Homo sapiens; for GI50: read-out: Cell growth inhibition GI50 LNCaP; for IC50: read-out: IC50 in DHT stimulated LNCaP cells; for inhibition at 10 µM: read-out: inhibition of LNCaP proliferation
LAPC-4 cells = experiment: Cell proliferation / viability XTT assay, LAPC-4; format: cell-based; conditions: Homo sapiens; for GI50: LAPC4, read-out: Cell growth inhibition GI50 LAPC-4; for IC50: LAPC4, read-out: IC50 in DHT stimulated LAPC4 proliferation
Procedure, shortened: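 Cells moved to steroid-free medium (phenol red-free RPMI, 5% dextran-coated charcoal-treated serum, 1% penicillin/streptomycin) 3 days before plating at 1.5 × 10^4 cells/well. After 24 h attachment, they were given steroid-free medium with ethanol vehicle, androgens and/or test compound, changed every three days. Viability was read by XTT absorbance on day 7. Each result is the average of at least three wells.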

human CYP17 [4] = target: T1, human CYP17; experiment: Acetic acid releasing assay for CYP17 activity in 293T-CYP17 cells; format: cell-based; conditions: read-out: CYP17 IC50, each in duplicate
[5] = Toxicity monitoring in LAPC-4 xenograft mice; format: in vivo, male SCID mice; conditions: third study; for deaths of mice: 10 mice per group
[6] = tested on: androgen receptor expression in LNCaP cells; experiment: AR down-regulation in LNCaP cells, western blot densitometry; format: cell-based, human; conditions: for AR down-regulation (in words): highest concentration (15 μM) tested
[7] = target: T2, wild-type AR (in LAPC-4 cells) (Homo sapiens, UniProt P10275); format: binding
T2 sequence (P10275 1-920): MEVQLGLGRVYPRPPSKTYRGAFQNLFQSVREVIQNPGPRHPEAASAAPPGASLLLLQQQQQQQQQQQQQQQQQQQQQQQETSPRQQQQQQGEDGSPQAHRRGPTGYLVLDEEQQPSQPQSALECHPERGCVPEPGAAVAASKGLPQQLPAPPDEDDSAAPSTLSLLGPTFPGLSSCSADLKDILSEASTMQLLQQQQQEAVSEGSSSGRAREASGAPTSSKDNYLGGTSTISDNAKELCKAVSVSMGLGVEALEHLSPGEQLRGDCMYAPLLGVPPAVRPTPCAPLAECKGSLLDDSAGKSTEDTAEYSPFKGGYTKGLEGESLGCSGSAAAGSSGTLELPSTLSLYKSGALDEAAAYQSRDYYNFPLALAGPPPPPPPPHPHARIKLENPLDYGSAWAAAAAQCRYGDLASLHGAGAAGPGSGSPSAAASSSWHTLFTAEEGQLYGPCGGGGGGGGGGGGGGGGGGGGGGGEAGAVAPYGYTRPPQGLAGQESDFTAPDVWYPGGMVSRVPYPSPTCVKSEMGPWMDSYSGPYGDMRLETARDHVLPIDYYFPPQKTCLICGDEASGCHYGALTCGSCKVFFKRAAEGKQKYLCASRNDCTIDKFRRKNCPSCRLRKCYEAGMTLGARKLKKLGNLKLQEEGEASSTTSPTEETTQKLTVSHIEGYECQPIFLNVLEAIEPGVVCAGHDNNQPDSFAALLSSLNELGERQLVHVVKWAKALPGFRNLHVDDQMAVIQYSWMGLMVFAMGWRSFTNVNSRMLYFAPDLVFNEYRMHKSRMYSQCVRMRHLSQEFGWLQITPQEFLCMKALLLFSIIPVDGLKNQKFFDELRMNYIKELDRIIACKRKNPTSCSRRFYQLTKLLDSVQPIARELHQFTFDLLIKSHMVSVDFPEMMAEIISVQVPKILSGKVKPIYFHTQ

[8] = target: T3, mutant T877A AR (in LNCaP cells) (Homo sapiens, UniProt P10275, T878A); format: binding
T3 sequence (P10275 1-920 T878A): T2 sequence (P10275 1-920) with T878A

[9] = tested on: androgen-induced AR transcription; experiment: Transcriptional activation luciferase assay; format: cell-based, human; conditions: LNCaP, ARR-2 reporter, with or without DHT
Procedure, shortened: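 LNCaP cells were kept steroid-free for 3 days, plated at 1 × 10^5 cells/well, then co-transfected with ARR2-Luc and Renilla pRL-null using Lipofectamine 2000. After 24 h at 37 °C, cells in serum-free phenol red-free RPMI were treated in triplicate with DHT, ethanol vehicle and/or test compound for 18 h. A dual luciferase read-out gave fold induction over control, normalized to Renilla.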

[10] = first study, 0.15 mmol/kg s.c. b.i.d.

Compound: C[C@]12CC[C@H](O)CC1=CC[C@@H]1[C@@H]2CC[C@]2(C)C(c3cccnc3)=CC[C@@H]12 [Compound 3, 3β-Hydroxy-17-(3-pyridyl)androsta-5,16-dien]
effect on AR levels in tumors (in words) [1, 10]: no significant effect on AR levels
prostate size/weight (in words) [2]: failed to significantly reduce the size of any of the organs
seminal vesicles size/weight (in words) [2]: failed to significantly reduce the size of any of the organs
testes size/weight (in words) [2]: failed to significantly reduce the size of any of the organs
efficacy of oral dosing (in words) (LAPC-4 xenografts; first study): neither compound demonstrated any significant efficacy

Compound: CC(=O)O[C@H]1CC[C@@]2(C)C(=CC[C@@H]3[C@@H]2CC[C@]2(C)C(c4cccnc4)=CC[C@@H]32)C1 [Compound 4, 3β-Acetoxy-17-(3-pyridyl)androsta-5,16-dien, reference compound]
seminal vesicles size/weight (in words) [2]: significantly reduced the size of the seminal vesicles
efficacy of oral dosing (in words) (LAPC-4 xenografts; first study): neither compound demonstrated any significant efficacy

GI50 (LNCaP cells): 6 µM
Compound: C[C@]12CC[C@H](O)CC1=CC[C@@H]1[C@@H]2CC[C@]2(C)C(n3cnc4ccccc43)=CC[C@@H]12 [Compound 5, 3β-Hydroxy-17-(1H-benzimidazol-1-yl)androsta-5,16-dien]
prostate size/weight (in words) [2]: reduced the size of the prostate, although the reduction was not quite significant
seminal vesicles size/weight (in words) [2]: significantly reduced the size of the seminal vesicles and testes
testes size/weight (in words) [2]: significantly reduced the size of the seminal vesicles and testes
IC50 (human CYP17 [3]): 0.047 µM
inhibition of growth of LAPC-4 tumors (in words) (LAPC-4 xenografts; [10]): most effective therapy in inhibiting the growth of LAPC-4 tumors
average tumor volume on day 31 (in words) (LAPC-4 xenografts; first study, 0.15 mmol/kg s.c. b.i.d., vs control p = 0.0001, 4 p = 0.005, 3 p = 0.053, 5-acetate p = 0.006): smaller average tumor volume on day 31
final tumor weights (in words) (LAPC-4 xenografts; first study, 31 days of treatment, vs control, 3, and castration, p < 0.05): significantly reduced
oral activity (in words) (LAPC-4 xenografts; preclinical studies): not orally active
effect on LAPC-4 tumor growth (in words) (LAPC-4 xenografts): did not have a significant effect on tumor growth
GI50 (LAPC-4 cells): 3.2 µM

Compound: C[C@]12CCC(F)CC1=CC[C@@H]1[C@@H]2CC[C@]2(C)C(n3cnc4ccccc43)=CC[C@@H]12 (some centres unmarked) [Compound 6, 3ξ-Fluoro-17-(1H-benzimidazol-1-yl)androsta-5,16-dien]
effect on AR protein levels in tumors (in words) ([1]; third study, 0.15 mmol/kg s.c., twice daily administration): only a minor and statistically insignificant effect on AR protein levels
IC50 (human CYP17 [4]): 0.15 µM
changes in mouse weights (in words) [5]: no changes in mouse weights were observed
deaths of mice ([5]; 0.15 mmol/kg s.c. once daily): five mice
deaths of mice ([5]; 0.15 mmol/kg s.c. twice daily): two mice
signs of toxicity at internal examination (in words) ([5]; necropsy): no overt signs toxicity were seen
AR down-regulation ([6]; 15 μM, 24 hours): 50%
efficacy versus LAPC-4 xenografts relative to 5 (LAPC-4 xenografts; on equimolar basis): ~ 2 fold
effect on LAPC-4 tumor growth (in words) (LAPC-4 xenografts): as effective in inhibiting LAPC-4 tumor growth as twice daily administration of 5
EC50 [7]: 0.934 µM
reduction of wild-type AR binding compared to 5 ([7]; ratio of EC50 to that of 5): 2.3 fold
GI50 (LNCaP cells): 8 µM
IC50 (LNCaP cells): 8 µM
inhibition at 10 µM (LNCaP cells): 85%
GI50 (LAPC-4 cells): 16 µM
IC50 (LAPC-4 cells): 7 µM
EC50 [8]: 1.6 µM
binding to the mutant AR compared to 5 (in words) [8]: not significantly different from binding of 5
AR agonist/antagonist character in transcriptional activation studies [9]: pure AR antagonists

Compound: C[C@]12CC[C@@H](N=[N+]=[N-])CC1=CC[C@@H]1[C@@H]2CC[C@]2(C)C(n3cnc4ccccc43)=CC[C@@H]12 [Compound 8, 3α-Azido-17-(1H-benzimidazol-1-yl)androsta-5,16-dien]
IC50 (human CYP17 [4]): 0.12 µM
AR down-regulation (in words) [6]: did not cause down-regulation of AR expression
EC50 [7]: 2.46 µM
binding affinity to the wild-type AR compared to 5 (in words) [7]: greatly reduced
GI50 (LNCaP cells): 7 µM
IC50 (LNCaP cells): 16 µM
inhibition at 10 µM (LNCaP cells): 60%
GI50 (LAPC-4 cells): 19 µM
IC50 (LAPC-4 cells): 19 µM
EC50 [8]: 4.34 µM
binding to the mutant AR compared to 5 (in words) [8]: greatly reduced
AR agonist/antagonist character in transcriptional activation studies [9]: pure AR antagonists

Compound: C[C@]12CC[C@H](OS(N)(=O)=O)CC1=CC[C@@H]1[C@@H]2CC[C@]2(C)C(n3cnc4ccccc43)=CC[C@@H]12 [Compound 9, 3β-O-Sulfamoyl-17-(1H-benzimidazol-1-yl)androsta-5,16-dien]
effect on LAPC-4 tumor growth, oral (in words) (LAPC-4 xenografts; administered orally as described for 5): did not show any significant effect on LAPC-4 tumor growth

Compound: C[C@]12CC[C@H](O)CC1=CC[C@@H]1[C@@H]2CC[C@]2(C)C(n3cnc4ccccc43)CC[C@@H]12 (stereo partly drawn) [Compound 10, 3β-Hydroxy-17-(1H-benzimidazol-1-yl)androsta-5-ene]
AR down-regulation (in words) [6]: did not cause down-regulation of AR expression

Compound: C[C@]12CC[C@H](O)C[C@@H]1CC[C@@H]1[C@@H]2CC[C@]2(C)C(n3cnc4ccccc43)=CC[C@@H]12 [Compound 15, 3β-Hydroxy-17-(1H-benzimidazol-1-yl)-5α-androsta-16-ene]
AR down-regulation (in words) [6]: did not cause down-regulation of AR expression
GI50 (LNCaP cells): 17.6 µM
